Test results published in ChEMBL document CHEMBL1765085, “Cytotoxic and apoptosis-inducing activities of triterpene acids from Poria cocos” (J Nat Prod, 2011).
Calls of active or inactive are those of the source. The calls are words filed in the database; no cut-off is given here.

Assays:
HL-60 [1] = assay: Cytotoxicity in human HL60 cells assessed as cell viability after 48 hrs by MTT assay; format: functional, cell-based; conditions: HL-60, 48 h
How it was run: (§1)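 Growth conditions: RPMI 1640 for HL60, CRL1579, NIH:OVCAR-3, SK-BR-3, DU145 and PANC-1; D-MEM for A549; MEM for WI-38; all with 10% FBS and antibiotics, 37 °C, 5% CO2. Seeded at 3 × 10^3 cells/well (OVCAR-3 1 × 10^4), then treated 48 h with 10^-4 to 10^-6 M. MTT for 3 h, formazan dissolved in 0.04 M HCl/2-propanol, A570/630. IC50 (50% growth inhibition) from triplicates.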

A549 [2] = assay: Cytotoxicity in human A549 cells assessed as cell viability after 48 hrs by MTT assay; format: functional, cell-based; conditions: A549, 48 h; how it was run: as §1
OVCAR-3 = assay: Cytotoxicity in human OVCAR3 cells assessed as cell viability after 48 hrs by MTT assay; format: functional, cell-based; conditions: OVCAR-3, 48 h; how it was run: as §1
SK-BR-3 = assay: Cytotoxicity in human SK-BR-3 cells assessed as cell viability after 48 hrs by MTT assay; format: functional, cell-based; conditions: SK-BR-3, 48 h; how it was run: as §1
DU-145 = assay: Cytotoxicity in human DU145 cells assessed as cell viability after 48 hrs by MTT assay; format: functional, cell-based; conditions: DU-145, 48 h; how it was run: as §1
PANC-1 = assay: Cytotoxicity in human PANC1 cells assessed as cell viability after 48 hrs by MTT assay; format: functional, cell-based; conditions: PANC-1, 48 h; how it was run: as §1
HL-60 [3] = assay: Cell cycle arrest in human HL60 cells assessed as accumulation at Go/G1 phase at 30 uM after 24 hrs by flow cytometry (reference value: 51.4%); format: functional
How it was run: (§2)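 Cells seeded at 1 × 10^5 per sample for HL60 and 1.5 × 10^5 for A549, then exposed to 30 μM for 0, 24 or 48 h. After a PBS wash, DNA was stained with Nim-DAPI for 10 min at room temperature. Phase distribution was read by flow cytometry, with the sub-G1 (fragmented DNA) fraction taken as the apoptosis index. Values are means of three experiments.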

HL-60 [4] = assay: Cell cycle arrest in human HL60 cells assessed as accumulation at S phase at 30 uM after 24 hrs by flow cytometry (reference value: 42.6%); format: functional; how it was run: as §2
HL-60 [5] = assay: Cell cycle arrest in human HL60 cells assessed as accumulation at sub-G1 phase at 30 uM after 48 hrs by flow cytometry (reference value: 3.0%); format: functional; how it was run: as §2
HL-60 [6] = assay: Induction of apoptosis in human HL60 cells assessed as accumulation at Go/G1 phase at 30 uM after 48 hrs by flow cytometry (reference value: 51.4%); format: functional; how it was run: as §2
A549 [7] = assay: Cell cycle arrest in human A549 cells assessed as accumulation at sub-G1 phase at 30 uM after 24 hrs by flow cytometry (reference value: 3.1%); format: functional; how it was run: as §2
A549 [8] = assay: Cell cycle arrest in human A549 cells assessed as accumulation at G2/M phase at 30 uM after 24 hrs by flow cytometry (reference value: 4.9%); format: functional; how it was run: as §2
A549 [9] = assay: Cell cycle arrest in human A549 cells assessed as accumulation at G2/M phase at 30 uM after 48 hrs by flow cytometry (reference value: 4.9%); format: functional; how it was run: as §2
A549 [10] = assay: Cell cycle arrest in human A549 cells assessed as accumulation at Go/G1 phase at 30 uM after 48 hrs by flow cytometry (reference value: 64.3%); format: functional; how it was run: as §2
HL-60 [11] = assay: Induction of mitochondrial signal transduction pathway-mediated apoptosis in human HL60 cells assessed as increase in cleaved caspase-3 level at 30 uM after 8 hrs by Western blot analysis; format: functional, cell-based
How it was run: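 HL60 cells (1 × 10^6) were pre-incubated 24 h, then given 30 μM for 8 or 24 h. Whole-cell lysates were run on 15% SDS-PAGE, transferred to PVDF and probed overnight at 4 °C for procaspase and cleaved caspase-3, with β-actin as loading control.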

HL-60 [12] = assay: Induction of mitochondrial signal transduction pathway-mediated apoptosis in human HL60 cells assessed as increase in cleaved caspase-8 level at 30 uM after 8 hrs by Western blot analysis; format: functional, cell-based
How it was run: (§3)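 HL60 cells (1 × 10^6) pre-incubated 24 h, then exposed to 30 μM final for 8 h. Whole-cell lysates in extraction buffer, resolved on 15% SDS-PAGE, blotted to PVDF, probed overnight at 4 °C with anti-caspase-8 or anti-caspase-9 primary antibodies, β-actin as loading reference. Procaspase loss and cleaved caspase bands read.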

HL-60 [13] = assay: Induction of mitochondrial signal transduction pathway-mediated apoptosis in human HL60 cells assessed as increase in cleaved caspase-9 level at 30 uM after 8 hrs by Western blot analysis; format: functional, cell-based; how it was run: as §3
HL-60 [14] = assay: Induction of apoptosis in human HL60 cells assessed as necrotic cells at 30 uM after 48 hrs by AnnexinV/propidium iodide staining (Rvb =2.3%); format: functional
HL-60 [15] = assay: Induction of apoptosis in human HL60 cells assessed as viable cells at 30 uM after 24 hrs by AnnexinV/propidium iodide staining (Rvb =85.6%); format: functional; conditions: HL-60, 24 h, read-out: Activity
HL-60 [16] = assay: Induction of apoptosis in human HL60 cells assessed as viable cells at 30 uM after 48 hrs by AnnexinV/propidium iodide staining (Rvb =85.6%); format: functional; conditions: HL-60, 48 h, read-out: Activity
A549 [17] = assay: Induction of apoptosis in human A549 cells assessed as necrotic cells at 30 uM after 48 hrs by AnnexinV/propidium iodide staining (Rvb =3.4%); format: functional
A549 [18] = assay: Induction of apoptosis in human A549 cells assessed as late apoptotic cells at 30 uM after 24 hrs by AnnexinV/propidium iodide staining (Rvb =1.1%); format: functional
A549 [19] = assay: Induction of apoptosis in human A549 cells assessed as viable cells at 30 uM after 24 hrs by AnnexinV/propidium iodide staining (Rvb =91.2%); format: functional; conditions: A549, 24 h, read-out: Activity
A549 [20] = assay: Induction of apoptosis in human A549 cells assessed as viable cells at 30 uM after 48 hrs by AnnexinV/propidium iodide staining (Rvb =91.2%); format: functional; conditions: A549, 48 h, read-out: Activity
HL-60 [21] = assay: Induction of apoptosis in human HL60 cells assessed as early apoptotic cells at 30 uM after 24 hrs by AnnexinV/propidium iodide staining (Rvb =7.6%)
HL-60 [22] = assay: Induction of apoptosis in human HL60 cells assessed as early apoptotic cells at 30 uM after 48 hrs by AnnexinV/propidium iodide staining (Rvb =7.6%)
HL-60 [23] = assay: Induction of mitochondrial signal transduction pathway-mediated apoptosis in human HL60 cells assessed as decrease in Bcl-2 level at 30 uM after 8 to 24 hrs by Western blot analysis; conditions: TDE = time-dependent effect
A549 [24] = assay: Induction of mitochondrial signal transduction pathway-mediated apoptosis in human A549 cells assessed as increase in cleaved caspase-3 level at 30 uM after 24 to 48 hrs by Western blot analysis
A549 [25] = assay: Induction of mitochondrial signal transduction pathway-mediated apoptosis in human A549 cells assessed as increase in cleaved caspase-8 level at 30 uM after 24 to 48 hrs by Western blot analysis

C=C(CC[C@@H](CO)[C@H]1[C@H](O)C[C@@]2(C)C3=CC[C@@H](C(=C)C)[C@](C)(CCCO)C3=CC[C@]12C)C(C)C [PORICOTRIOL A]
IC50 (HL-60 [1]): 1.9 µM | IC50 (A549 [2]): 4.2 µM | IC50 (OVCAR-3): 2.2 µM | IC50 (SK-BR-3): 1.2 µM | IC50 (DU-145): 14.5 µM | IC50 (PANC-1): 26.3 µM | Activity (HL-60 [3]): 62.3% | Activity (HL-60 [4]): 28.9% | Activity (HL-60 [5]): 38.7% | Activity (HL-60 [6]): 58.6% | Activity (A549 [7]): 7.5% | Activity (A549 [8]): 7.5% | Activity (A549 [9]): 3.6% | Activity (A549 [10]): 73% | Activity (HL-60 [11]): Active | Activity (HL-60 [12]): Active | Activity (HL-60 [13]): Active | Activity (HL-60 [14]): 2.5% | viability at 30 µM (HL-60 [15]): 34.8% | viability at 30 µM (HL-60 [16]): 14.7% | Activity (A549 [17]): 6.3% | Activity (A549 [18]): 2.9% | viability at 30 µM (A549 [19]): 89.2% | viability at 30 µM (A549 [20]): 49.3% | Activity (HL-60 [21]): 48.1% | Activity (HL-60 [22]): 52.5% | Activity (HL-60 [23]): tde | Activity (A549 [24]): inactive | Activity (A549 [25]): inactive
